A word on the EC50: it is the concentration at which the effect is half-maximal. By half-life is commonly meant the time needed for the level to fall by half in the phase considered. Read a high half-life as slow loss.

Activity calls are given as the source filed them. *1 amine or outer side, *2 acyl side, *3 side chain or, on linkers, in order; H or OH if unused. Where a SMILES comes first, the peptide text is derived from it. Side-chain parts run from the residue outwards. The star is where a group is joined. Mycophenolyl = COc1c(C)c2c(c(O)c1C/C=C(\C)CCC(=O)*)C(=O)OC2; γGlu = O=C(O)[C@H](CCC(=O)[*:2])N[*:1]; 12Ado = NCCCCCCCCCCCC(=O)O; Ahx = NCCCCCC(=O)O Bounds are passed on as bounds.

Series [1] deals with Glucagon-like peptide 1 receptor (Homo sapiens, UniProt P43220). The series is described as follows: Agonist activity at human GLP1 receptor expressed in HEK293 cells assessed as increase in cAMP level after 30 mins by HTRF method. Type of series: functional, cell-based. Put shortly: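 HEK293 cells stably expressing human GLP-1 receptor, thawed, suspended in DMEM with 20 mM HEPES, 2 mM L-Glu, 0.5% FBS, 1% pen-strep. Compounds dissolved in DMSO, diluted in assay buffer to 1 × 10−13–1 × 10−6 M final, 30 min at 37 °C in 5% CO2. cAMP read by HTRF. EC50 as means ± SD of three individual experiments, n = 3.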
Glucagon-like peptide 1 receptor, sequence (P43220 whole entry): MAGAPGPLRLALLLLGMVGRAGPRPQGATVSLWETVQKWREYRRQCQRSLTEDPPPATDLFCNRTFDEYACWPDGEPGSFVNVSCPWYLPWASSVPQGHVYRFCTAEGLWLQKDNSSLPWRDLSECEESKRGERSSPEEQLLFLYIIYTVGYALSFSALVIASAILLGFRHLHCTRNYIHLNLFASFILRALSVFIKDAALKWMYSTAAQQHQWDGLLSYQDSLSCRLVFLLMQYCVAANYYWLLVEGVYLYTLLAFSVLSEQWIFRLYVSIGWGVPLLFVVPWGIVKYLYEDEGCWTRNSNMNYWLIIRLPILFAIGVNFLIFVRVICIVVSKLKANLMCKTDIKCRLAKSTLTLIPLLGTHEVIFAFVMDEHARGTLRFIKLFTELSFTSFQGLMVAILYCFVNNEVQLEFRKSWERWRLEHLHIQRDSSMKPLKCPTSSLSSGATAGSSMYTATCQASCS
A general note: Cyclic AMP is a second messenger, typically raised through Gs and lowered through Gi signalling.

Series [2] relates to Mus musculus. The series is described as follows: Antidiabetic activity in Kunming mouse assessed as reduction in blood glucose level at 25 nmol/kg, ip pretreated for 30 mins followed by glucose-challenge and measured after 15 to 120 mins by IPGTT. It counts as functional, organism-based. Put shortly:
(§1)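 Male Kunming mice (20–25 g, n = 6) fasted overnight. Peptide or saline 25 nmol kg−1 ip at −30 min, ip glucose 2 g kg−1 at 0 min. Tail-vein blood glucose by glucometer at −30, 0, 15, 30, 60 and 120 min. Glucose AUC0–120min calculated; means ± SD.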

In series [3] the test system is Mus musculus. The series is described as follows: Antidiabetic activity in Kunming mouse assessed as reduction in blood glucose AUC at 25 nmol/kg, ip pretreated for 30 mins followed by glucose-challenge and measured after 15 to 120 mins by IPGTT. It counts as functional, organism-based. The procedure, abridged: as §1
In another series the target is Albumin (Homo sapiens, UniProt P02768). The series is described as follows: Binding affinity to human serum albumin after 60 mins by ultrafiltration-based HPLC analysis. It counts as ADME. Put shortly: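 Peptide in PBS pH 7.4 (100 μg ml−1) mixed with HSA (10 mg ml−1 in PBS), incubated 60 min at 37 °C. Ultrafiltration through 30 kDa cutoff filter, 30 min at 3500 rpm. Free compound in filtrate by HPLC. Membrane adsorption checked (<4%). Repeated three times.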
Albumin, sequence (P02768 whole entry): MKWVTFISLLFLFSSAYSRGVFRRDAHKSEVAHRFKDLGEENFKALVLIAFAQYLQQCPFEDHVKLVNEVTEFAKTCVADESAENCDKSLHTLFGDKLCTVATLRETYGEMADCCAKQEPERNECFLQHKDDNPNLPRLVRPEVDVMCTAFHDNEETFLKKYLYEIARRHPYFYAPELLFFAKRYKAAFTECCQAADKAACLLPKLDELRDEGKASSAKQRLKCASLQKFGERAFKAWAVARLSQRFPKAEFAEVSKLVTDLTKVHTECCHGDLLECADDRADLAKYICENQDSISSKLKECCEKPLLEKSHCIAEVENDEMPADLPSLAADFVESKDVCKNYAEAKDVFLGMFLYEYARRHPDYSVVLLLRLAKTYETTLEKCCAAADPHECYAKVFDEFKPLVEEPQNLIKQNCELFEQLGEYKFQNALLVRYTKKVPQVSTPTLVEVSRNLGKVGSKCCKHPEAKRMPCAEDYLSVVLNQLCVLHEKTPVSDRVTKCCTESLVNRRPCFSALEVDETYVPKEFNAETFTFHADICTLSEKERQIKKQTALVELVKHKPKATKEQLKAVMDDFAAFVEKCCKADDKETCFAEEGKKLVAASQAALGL

The nature of series [4]: Half life in Sprague-Dawley rat plasma at 0.5 mL by LC-MS/MS analysis. It counts as ADME, cell-free. The procedure, abridged:
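Plasma from male Sprague-Dawley rats (200–250 g). Peptide in PBS pH 7.4 added to initial 1000 ng ml−1 and incubated at 37 °C for 48 h. Samples at 2, 4, 8, 12, 24, 36, 48 h precipitated with acetonitrile containing 2% formic acid, centrifuged, analysed by LC-MS/MS in MRM mode. Degradation curves in triplicate.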

`CC[C@H](C)[C@H](NC(=O)[C@H](CC(C)C)NC(=O)[C@H](Cc1c[nH]c2ccccc12)NC(=O)[C@H](CCC(=O)O)NC(=O)[C@@H](NC(=O)[C@H](Cc1ccccc1)NC(=O)[C@H](CCC(=O)O)NC(=O)[C@H](CCCCNC(=O)CC[C@H](NC(=O)CCCCCCCCCCCNC(=O)CC/C(C)=C/Cc1c(O)c2c(c(C)c1OC)COC2=O)C(=O)O)NC(=O)[C@H](C)NC(=O)[C@H](C)NC(=O)[C@H](CCC(=O)O)NC(=O)[C@H](CCC(=O)O)NC(=O)[C@H](CCC(=O)O)NC(=O)[C@H](CC(C)C)NC(=O)[C@H](Cc1ccc(O)cc1)NC(=O)[C@H](CCC(=O)O)NC(=O)[C@@H](NC(=O)[C@@H](NC(=O)[C@H](CC(=O)O)NC(=O)[C@H](CC(N)=O)NC(=O)[C@@H](NC(=O)[C@H](Cc1ccc(O)cc1)NC(=O)[C@@H](NC(=O)CNC(=O)[C@H](CCC(=O)O)NC(=O)CNC(=O)[C@@H](N)Cc1cnc[nH]1)[C@@H](C)O)[C@@H](C)O)C(C)C)[C@@H](C)O)[C@@H](C)CC)C(=O)N[C@@H](CCCCN)C(=O)NCC(=O)N[C@@H](CCCCN)C(=O)O` (H-HGEGTYTNDVTEYLEEEAAK([γGlu-12Ado-Mycophenolyl])EFIEWLIKGK-OH): in series [1], the EC50 worked out at 7.3 nM.
Same read-out and setting: next, `CC[C@H](C)[C@H](NC(=O)[C@H](CC(C)C)NC(=O)[C@H](Cc1c[nH]c2ccccc12)NC(=O)[C@H](CCC(=O)O)NC(=O)[C@@H](NC(=O)[C@H](Cc1ccccc1)NC(=O)[C@H](CCC(=O)O)NC(=O)[C@H](CCCCNC(=O)CC[C@H](NC(=O)CCCCCNC(=O)CC/C(C)=C/Cc1c(O)c2c(c(C)c1OC)COC2=O)C(=O)O)NC(=O)[C@H](C)NC(=O)[C@H](C)NC(=O)[C@H](CCC(=O)O)NC(=O)[C@H](CCC(=O)O)NC(=O)[C@H](CCC(=O)O)NC(=O)[C@H](CC(C)C)NC(=O)[C@H](Cc1ccc(O)cc1)NC(=O)[C@H](CCC(=O)O)NC(=O)[C@@H](NC(=O)[C@@H](NC(=O)[C@H](CC(=O)O)NC(=O)[C@H](CC(N)=O)NC(=O)[C@@H](NC(=O)[C@H](Cc1ccc(O)cc1)NC(=O)[C@@H](NC(=O)CNC(=O)[C@H](CCC(=O)O)NC(=O)CNC(=O)[C@@H](N)Cc1cnc[nH]1)[C@@H](C)O)[C@@H](C)O)C(C)C)[C@@H](C)O)[C@@H](C)CC)C(=O)N[C@@H](CCCCN)C(=O)NCC(=O)N[C@@H](CCCCN)C(=O)O` (H-HGEGTYTNDVTEYLEEEAAK([γGlu-Ahx-Mycophenolyl])EFIEWLIKGK-OH): 6.9 nM.
As for `CC[C@H](C)[C@H](NC(=O)[C@H](CC(C)C)NC(=O)[C@H](Cc1c[nH]c2ccccc12)NC(=O)[C@H](CCC(=O)O)NC(=O)[C@@H](NC(=O)[C@H](Cc1ccccc1)NC(=O)[C@H](CCC(=O)O)NC(=O)[C@H](CCCCNC(=O)CC[C@H](NC(=O)CCCCCNC(=O)CC/C(C)=C/Cc1c(O)c2c(c(C)c1OC)COC2=O)C(=O)O)NC(=O)[C@H](C)NC(=O)[C@H](C)NC(=O)[C@H](CCC(=O)O)NC(=O)[C@H](CCC(=O)O)NC(=O)[C@H](CCC(=O)O)NC(=O)[C@H](CC(C)C)NC(=O)[C@H](Cc1ccc(O)cc1)NC(=O)[C@H](CCC(=O)O)NC(=O)[C@@H](NC(=O)[C@@H](NC(=O)[C@H](CC(=O)O)NC(=O)[C@H](CC(N)=O)NC(=O)[C@@H](NC(=O)[C@H](Cc1ccc(O)cc1)NC(=O)[C@@H](NC(=O)CNC(=O)[C@H](CCC(=O)O)NC(=O)CNC(=O)[C@@H](N)Cc1cnc[nH]1)[C@@H](C)O)[C@@H](C)O)C(C)C)[C@@H](C)O)[C@@H](C)CC)C(=O)N[C@@H](CCCCN)C(=O)NCC(=O)N[C@@H](CCCCN)C(=O)N1CCC[C@H]1C(=O)N[C@@H](CO)C(=O)N[C@@H](CO)C(=O)NCC(=O)N[C@@H](C)C(=O)N1CCC[C@H]1C(=O)N1CCC[C@H]1C(=O)N1CCC[C@H]1C(=O)N[C@@H](CO)C(=O)O` (H-HGEGTYTNDVTEYLEEEAAK([γGlu-Ahx-Mycophenolyl])EFIEWLIKGKPSSGAPPPS-OH), the EC50 in series [1] stood at 4.1 nM. For the same molecule, the outcome in the series on Mus musculus [2] and in the series with Mus musculus [3] was Active. Besides, the fraction unbound at 1 h on Albumin (human serum albumin, read-out: PB (converted)) is 0.351. Also, the half-life in series [4] (Sprague-Dawley) is 19.3 h.
As to `CC[C@H](C)[C@H](NC(=O)[C@H](CC(C)C)NC(=O)[C@H](Cc1c[nH]c2ccccc12)NC(=O)[C@H](CCC(=O)O)NC(=O)[C@@H](NC(=O)[C@H](Cc1ccccc1)NC(=O)[C@H](CCC(=O)O)NC(=O)[C@H](CCCCN)NC(=O)[C@H](C)NC(=O)[C@H](C)NC(=O)[C@H](CCC(=O)O)NC(=O)[C@H](CCC(=O)O)NC(=O)[C@H](CCC(=O)O)NC(=O)[C@H](CC(C)C)NC(=O)[C@H](Cc1ccc(O)cc1)NC(=O)[C@H](CCC(=O)O)NC(=O)[C@@H](NC(=O)[C@@H](NC(=O)[C@H](CC(=O)O)NC(=O)[C@H](CC(N)=O)NC(=O)[C@@H](NC(=O)[C@H](Cc1ccc(O)cc1)NC(=O)[C@@H](NC(=O)CNC(=O)[C@H](CCC(=O)O)NC(=O)CNC(=O)[C@@H](N)Cc1cnc[nH]1)[C@@H](C)O)[C@@H](C)O)C(C)C)[C@@H](C)O)[C@@H](C)CC)C(=O)N[C@@H](CCCCNC(=O)CC[C@H](NC(=O)CCCCCCCCCCCNC(=O)CC/C(C)=C/Cc1c(O)c2c(c(C)c1OC)COC2=O)C(=O)O)C(=O)NCC(=O)N[C@@H](CCCCN)C(=O)O` (H-HGEGTYTNDVTEYLEEEAAKEFIEWLIK([γGlu-12Ado-Mycophenolyl])GK-OH), the EC50 in series [1] amounted to 16.3 nM.
On to `CC[C@H](C)[C@H](NC(=O)[C@H](CC(C)C)NC(=O)[C@H](Cc1c[nH]c2ccccc12)NC(=O)[C@H](CCC(=O)O)NC(=O)[C@@H](NC(=O)[C@H](Cc1ccccc1)NC(=O)[C@H](CCC(=O)O)NC(=O)[C@H](CCCCN)NC(=O)[C@H](C)NC(=O)[C@H](C)NC(=O)[C@H](CCC(=O)O)NC(=O)[C@H](CCC(=O)O)NC(=O)[C@H](CCC(=O)O)NC(=O)[C@H](CC(C)C)NC(=O)[C@H](Cc1ccc(O)cc1)NC(=O)[C@H](CCC(=O)O)NC(=O)[C@@H](NC(=O)[C@@H](NC(=O)[C@H](CC(=O)O)NC(=O)[C@H](CC(N)=O)NC(=O)[C@@H](NC(=O)[C@H](Cc1ccc(O)cc1)NC(=O)[C@@H](NC(=O)CNC(=O)[C@H](CCC(=O)O)NC(=O)CNC(=O)[C@@H](N)Cc1cnc[nH]1)[C@@H](C)O)[C@@H](C)O)C(C)C)[C@@H](C)O)[C@@H](C)CC)C(=O)N[C@@H](CCCCNC(=O)CC[C@H](NC(=O)CCCCCNC(=O)CC/C(C)=C/Cc1c(O)c2c(c(C)c1OC)COC2=O)C(=O)O)C(=O)NCC(=O)N[C@@H](CCCCN)C(=O)O` (H-HGEGTYTNDVTEYLEEEAAKEFIEWLIK([γGlu-Ahx-Mycophenolyl])GK-OH), for which the EC50 in series [1] worked out at 11.8 nM.
Regarding `CC[C@H](C)[C@H](NC(=O)[C@H](CC(C)C)NC(=O)[C@H](Cc1c[nH]c2ccccc12)NC(=O)[C@H](CCC(=O)O)NC(=O)[C@@H](NC(=O)[C@H](Cc1ccccc1)NC(=O)[C@H](CCC(=O)O)NC(=O)[C@H](CCCCN)NC(=O)[C@H](C)NC(=O)[C@H](C)NC(=O)[C@H](CCC(=O)O)NC(=O)[C@H](CCC(=O)O)NC(=O)[C@H](CCC(=O)O)NC(=O)[C@H](CC(C)C)NC(=O)[C@H](Cc1ccc(O)cc1)NC(=O)[C@H](CCC(=O)O)NC(=O)[C@@H](NC(=O)[C@@H](NC(=O)[C@H](CC(=O)O)NC(=O)[C@H](CC(N)=O)NC(=O)[C@@H](NC(=O)[C@H](Cc1ccc(O)cc1)NC(=O)[C@@H](NC(=O)CNC(=O)[C@H](CCC(=O)O)NC(=O)CNC(=O)[C@@H](N)Cc1cnc[nH]1)[C@@H](C)O)[C@@H](C)O)C(C)C)[C@@H](C)O)[C@@H](C)CC)C(=O)N[C@@H](CCCCN)C(=O)NCC(=O)N[C@@H](CCCCNC(=O)CC[C@H](NC(=O)CCCCCCCCCCCNC(=O)CC/C(C)=C/Cc1c(O)c2c(c(C)c1OC)COC2=O)C(=O)O)C(=O)O` (H-HGEGTYTNDVTEYLEEEAAKEFIEWLIKGK([γGlu-12Ado-Mycophenolyl])-OH), the EC50 in series [1] was found to be 23.5 nM.
`CC[C@H](C)[C@H](NC(=O)[C@H](CC(C)C)NC(=O)[C@H](Cc1c[nH]c2ccccc12)NC(=O)[C@H](CCC(=O)O)NC(=O)[C@@H](NC(=O)[C@H](Cc1ccccc1)NC(=O)[C@H](CCC(=O)O)NC(=O)[C@H](CCCCN)NC(=O)[C@H](C)NC(=O)[C@H](C)NC(=O)[C@H](CCC(=O)O)NC(=O)[C@H](CCC(=O)O)NC(=O)[C@H](CCC(=O)O)NC(=O)[C@H](CC(C)C)NC(=O)[C@H](Cc1ccc(O)cc1)NC(=O)[C@H](CCC(=O)O)NC(=O)[C@@H](NC(=O)[C@@H](NC(=O)[C@H](CC(=O)O)NC(=O)[C@H](CC(N)=O)NC(=O)[C@@H](NC(=O)[C@H](Cc1ccc(O)cc1)NC(=O)[C@@H](NC(=O)CNC(=O)[C@H](CCC(=O)O)NC(=O)CNC(=O)[C@@H](N)Cc1cnc[nH]1)[C@@H](C)O)[C@@H](C)O)C(C)C)[C@@H](C)O)[C@@H](C)CC)C(=O)N[C@@H](CCCCN)C(=O)NCC(=O)N[C@@H](CCCCNC(=O)CC[C@H](NC(=O)CCCCCNC(=O)CC/C(C)=C/Cc1c(O)c2c(c(C)c1OC)COC2=O)C(=O)O)C(=O)O` (H-HGEGTYTNDVTEYLEEEAAKEFIEWLIKGK([γGlu-Ahx-Mycophenolyl])-OH): the EC50 in series [1] is 16.8 nM.
The same measure, in the same setting: under H-HGEGTYTNDVTEYLEEEAAKEFIEWLIKGK-OH stands 5.4 nM.
Turning to SEMAGLUTIDE, the PB on Albumin (isolated protein, 1 h) turned out to be 97.8%. For the same molecule, the t1/2 in series [4] was > 48 h.

The values are drawn from ChEMBL document CHEMBL4257467, “Synthesis and pharmaceutical characterization of site specific mycophenolic acid-modified Xenopus glucagon-like peptide-1 analogs” (Medchemcomm, 2018).
